# Compound activity as filed in PubChem BioAssay.
# PKA-R2B activ: PKA-R2B complex activation. PKA-R2B holoenzyme dissociation, Cy5-IP20 fluorescence polarization; R2B truncated from residue 108, S112A mutant; 0% DMSO only, 100% 113 µM cGMP. activation, % at 11.4 µM. 340,000 compounds, 0.079% hits. AID 504700;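 active = activation above a cutoff set at the mean over all compounds plus 3 SD, cut at about 18% in these data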;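 also: higher means more holoenzyme dissociation and a rise in polarization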
# Target sequence (P31323 whole entry, looked up, other chains not shown, the tested form may be a part): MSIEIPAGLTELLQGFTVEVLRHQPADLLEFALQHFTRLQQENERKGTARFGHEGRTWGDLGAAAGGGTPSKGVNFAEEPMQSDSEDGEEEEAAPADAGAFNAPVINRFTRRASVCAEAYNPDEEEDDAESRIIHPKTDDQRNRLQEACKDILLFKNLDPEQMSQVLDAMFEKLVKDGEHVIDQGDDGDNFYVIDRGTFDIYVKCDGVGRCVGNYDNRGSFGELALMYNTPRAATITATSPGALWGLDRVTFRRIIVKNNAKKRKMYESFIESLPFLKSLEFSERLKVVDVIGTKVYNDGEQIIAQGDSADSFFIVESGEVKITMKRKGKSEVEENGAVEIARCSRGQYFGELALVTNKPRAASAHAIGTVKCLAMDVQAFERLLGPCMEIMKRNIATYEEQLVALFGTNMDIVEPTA
# Rin1 Abl inh: human Rin1-Abl interaction inhibition; TR-FRET Rin1/Abl binding, biochemical; P00519+Q13671; 360,000 compounds, 0.4% hits; inhibition, % at 7.35 µM; in the data active = inhibition above about 5%, passing the limit was not always enough
# TbMetRS inhib: Trypanosoma brucei MetRS inhibition. purified T. brucei MetRS, ATP depletion, Kinase-Glo luminescence. inhibition, % at 11.9 µM. 360,000 compounds, 0.4% hits. AID 624268;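 active = inhibition above a per-plate cutoff of the control wells' mean inhibition plus 3 SD, cut at about 5.5% in these data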
#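 Test system: purified T. brucei MetRS enzyme. Also added: ATP, methionine and E. coli bulk tRNA substrates. Compound: 11.9 µM single point. Schedule: 15 min enzyme-compound preincubation, 2 h reaction, 10 min detection, 25 °C. Signal: luciferase luminescence of residual ATP, Kinase-Glo. Evaluation: percent inhibition versus plate control medians. Controls: DMSO wells, low control.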
# PKA-R1A activ: activators of PKA-R1A complex | P00514+P68181 | PKA-R1A dissociation, Cy5-IP20 fluorescence polarization; scaled: DMSO 0%, 113 µM cGMP 100% | activation, % at 11.4 µM | 340,000 compounds, 0.083% hits;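 active = percent activation above the mean of all tested compounds plus 3 SD, cut at about 19% in these data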;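 also: higher means more PKAc released from R1A so a rise in polarization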
# H9c2 protect: protects H9c2 cardiomyocytes from peroxide injury; protection from H2O2 cell death, % at 20 µM; H2O2 injury protection, ATPLite, 2 h; 360,000 compounds, 0.63% hits;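 active = compounds giving at least 50% protection of heart cells from peroxide-induced death in the single-dose screen, raw or plate-pattern-corrected value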
# R2B FP artifact: FP assay interference, PKA-R2B counter-screen; 270 compounds, 6% hits; activation, % at 11.4 µM; FP artifact counterscreen, fluorescence polarization; shares compounds with PKA-R2B activ; AID 504796; in the data active = activation above about 20%;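 also: Cy5 labelled IP20 peptide probe with compound but no PKA protein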
# PKA-R2B act conf: confirmation of human PKA-R2B complex activators | shares compounds with PKA-R2B activ | 270 compounds, 9% hits | fluorescence polarization, activation | activation, % at 11.4 µM; in the data active = activation above about 19%
# Target sequence (P31323 whole entry, looked up): as the sequence (P31323 whole entry, looked up, other chains not shown, the tested form may be a part) above
# A number is an active result; n = inactive; x = not tested or not shown. Shown are actives, neighbours in structure and some others; about 1.5% of the full set was active somewhere.
SMILES,PKA-R2B activ,Rin1 Abl inh,TbMetRS inhib,PKA-R1A activ,H9c2 protect,others
Cn1nc(C(F)(F)F)c(C(=O)Nc2ccc(F)cc2)c1Cl,20.4,n,n,n,n,R2B FP artifact=n;PKA-R2B act conf=n
OCCC1CN(Cc2ccon2)CCN1CCc1ccccc1 (stereo unspecified),n,n,n,n,n,
COc1ccc(CN=CC2=C(O)CC(C)(C)CC2=O)cc1,n,n,n,n,n,
O=C(CNc1cccc(S(=O)(=O)N2CCOCC2)c1)N1CCc2ccccc21,n,n,n,n,n,
Cn1c(CCCOc2ccc(Cl)cc2Cl)nnc1SCC(=O)Nc1nccs1,20.4,n,n,n,n,R2B FP artifact=n;PKA-R2B act conf=n
CCOc1c(Br)cc(/C=C(\C#N)C(=O)NC2CC2)cc1OC,19.1,n,n,n,n,R2B FP artifact=n;PKA-R2B act conf=n
Cc1c(C(=O)Nc2ccccc2)cn2c(nc3ccccc32)c1C#N,n,n,n,n,n,
CCSc1nnc(NC(=O)C2Cc3ccccc3CN2S(=O)(=O)CC)s1 (stereo unspecified),n,n,n,n,64,
Cc1cc(SCC(=O)c2ccc(O)c(O)c2)n2nc(C)c(-c3ccccc3)c2n1,n,n,n,n,71.4,
O=C1OCCN1C(=O)[C@H]1[C@H](c2ccc([N+](=O)[O-])cc2)C(c2ccc(F)cc2)=NN1c1ccc(Br)cc1,n,n,n,n,51.5,
Cc1cc(/C=N/NC(=O)c2ccncc2)c(C)n1-c1ccccc1,n,n,n,n,n,
COC(=O)[C@@H](NC(=O)c1ccc(OC2CCN(Cc3ccccn3)CC2)cc1)C(C)C,19.5,n,n,n,n,R2B FP artifact=n;PKA-R2B act conf=n
COc1ccc(/C=N/NC(=O)CCN2CCN(c3ccccc3)CC2)c(OC)c1OC,n,n,n,n,n,
O=C(c1cc(-c2ccncc2)nc2ccc(Br)cc12)N1CCN(Cc2ccc3c(c2)OCO3)CC1,n,n,n,n,66,
CC1(C)CC(NCCN2CCN(C3=CC(=C(C#N)C#N)CC(C)(C)C3)CC2)=CC(=C(C#N)C#N)C1,n,n,n,n,56.1,
COC(=O)C(Cc1cccc(C)n1)(c1ccccc1)c1ccccc1,n,n,n,n,n,
COc1cccc(-c2cc(NC=O)c3ncc(-c4ccc(OC)c(OC)c4)n3c2)c1,x,n,n,x,n,
CC1(C)CC(=O)C(CSC(=O)c2ccccc2)C(=O)C1,n,n,n,n,n,
CN1CCN(S(=O)(=O)c2cccc(C(=O)Nc3nc(-c4ccccc4)cs3)c2)CC1,n,n,n,n,n,
CCC1NC(=O)c2cc(S(N)(=O)=O)c(Cl)cc2N1 (stereo unspecified),21.3,n,n,n,n,R2B FP artifact=n;PKA-R2B act conf=n
COc1ccccc1C(=O)Nc1nc(-c2ccc(S(=O)(=O)N3CCOCC3)cc2)cs1,n,n,n,n,n,
c1ccc(-c2nnc(OCCN3CCOCC3)c3ccccc23)cc1,18.4,n,n,n,n,R2B FP artifact=n;PKA-R2B act conf=n
Brc1ccc(/C=N/Nc2ncnc3c2cnn3Cc2ccccc2)cc1,21.6,n,n,n,n,R2B FP artifact=n;PKA-R2B act conf=n
Cc1ncc(CN2CCC(C(=O)Nc3cccc(-c4cscn4)c3)CC2)cn1,n,n,n,n,n,
COc1cc(-c2cc(=O)c3ccc(O)cc3o2)cc(OC)c1OC,x,n,n,x,n,
SMILES,PKA-R2B activ,Rin1 Abl inh,TbMetRS inhib,PKA-R1A activ,H9c2 protect,others
Cc1cc(S(=O)(=O)NCc2ccc(N3CCN(C)CC3)cc2)c(C)s1,x,n,n,x,n,
O=C(N/N=C/c1ccccn1)c1ccc([N+](=O)[O-])cc1,n,n,n,n,n,
CCOc1cc(CNc2ccc3[nH]c(=O)[nH]c3c2)ccc1OCC(=O)NC(C)(C)C,n,n,n,n,57,
S=C(Nc1ccc(Cl)cc1)N(CCCN1CCOCC1)Cc1cccs1,21.9,n,n,n,n,R2B FP artifact=n;PKA-R2B act conf=n
CN1C(CCl)Nc2cc(Cl)c(S(N)(=O)=O)cc2S1(=O)=O (stereo unspecified),n,n,n,n,n,
CN(C)c1ccc2nc3ccc(=[N+](C)C)cc-3sc2c1,n,n,n,n,n,
COc1cc(OC)cc(-c2oc3cccnc3c2C#CCCO)c1,n,n,n,n,56,
COc1ccc(C(=O)Nc2nc(-c3ccccn3)cs2)cc1S(=O)(=O)N1CCOCC1,n,n,n,n,54.4,
